Format in all cases: functional
Test [1] relates to Rattus norvegicus. Description: Serum LH releasing potency in vivo after intraperitoneal administration in rats at 3 h. A digest of the protocol:
(§1)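 Blood was drawn by cardiac puncture under light ether anaesthesia at each time point. Serum LH was measured by double-antibody RIA against the LH-RP-3 reference, with three dilutions per serum. Values are mean ± SEM of five rats per group; the experiment was repeated twice more.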

Test [2] relates to Rattus norvegicus. Description: Serum LH releasing potency in vivo after intraperitoneal administration in rats at 24 h. A digest of the protocol:
as §1

Test [3] concerns Rattus norvegicus. Description: Serum LH releasing potency in vivo after intraperitoneal administration in rats at 6 h. A digest of the protocol:
as §1

For test [4], the system named is Rattus norvegicus. Description: Serum LH releasing potency in vivo after intraperitoneal administration in rats at 1.5 h. A digest of the protocol:
as §1

For test [5], the system named is Rattus norvegicus. Description: Serum LH releasing potency in vivo after intraperitoneal administration in rats at 0 h. The procedure, abridged: as §1
The subject of test [6] is Rattus norvegicus. Description: Serum LH releasing potency in vivo after intraperitoneal administration in rats at 10 h. A digest of the protocol:
as §1

The species entered for test [7] is Rattus norvegicus. Description: LH releasing activity in rat. The procedure, abridged:
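Fifteen-week-old female Wistar-derived rats (220–250 g), given 2 nmol/rat ip in 0.5 mL PBS. Blood drawn by cardiac puncture under light ether anesthesia at set times (1.5–24 h). Serum LH measured by double-antibody RIA at three dilutions per sample. Five rats per group; mean ± SEM.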

On to `CC(C)C[C@H](NC(=O)[C@H](CCCCN)NC(=O)[C@H](Cc1ccc(O)cc1)NC(=O)[C@H](CO)NC(=O)[C@H](Cc1c[nH]c2ccccc12)NC(=O)[C@H](Cc1c[nH]cn1)NC(=O)[C@@H]1CCC(=O)N1)C(=O)N[C@@H](CCCN=C(N)N)C(=O)N1CCC[C@H]1C(=O)NCC(N)=O`, for which the Activity in the test on Rattus norvegicus [1] worked out at 21.92 ng/mL; in the test on Rattus norvegicus [2], 0.34 ng/mL; in the test with Rattus norvegicus [3], 2.94 ng/mL; with Rattus norvegicus [4] it was 72.5 ng/mL; in the test on Rattus norvegicus [5], 0.53 ng/mL; in the test on Rattus norvegicus [6], 1.12 ng/mL.
`C=CC1=C(C)c2cc3[nH]c(cc4nc(cc5[nH]c(cc1n2)c(C)c5CCC(=O)O)C(CCC(=O)NCCCC[C@@H](NC(=O)[C@H](Cc1ccc(O)cc1)NC(=O)[C@H](CO)NC(=O)[C@@H](Cc1c[nH]c2ccccc12)NC(=O)[C@@H](Cc1ccccc1)NC(=O)[C@H]1CCC(=O)N1)C(=O)N[C@@H](CC(C)C)C(=O)N[C@@H](CCCN=C(N)N)C(=O)N1CCC[C@H]1C(=O)NCC(N)=O)=C4C)c(C)c3C=C` registered an ED50 in the test listed under Rattus norvegicus [7] of 1800 nM.
Take `C=CC1=C(C)c2cc3[nH]c(cc4nc(cc5[nH]c(cc1n2)c(C)c5CCC(=O)O)C(CCC(=O)NCCCC[C@@H](NC(=O)[C@H](Cc1ccc(O)cc1)NC(=O)[C@H](CO)NC(=O)[C@H](Cc1c[nH]c2ccccc12)NC(=O)[C@H](Cc1c[nH]cn1)NC(=O)[C@@H]1CCC(=O)N1)C(=O)N[C@@H](CC(C)C)C(=O)N[C@@H](CCCN=C(N)N)C(=O)N1CCC[C@H]1C(=O)NCC(N)=O)=C4C)c(C)c3C=C`: the Activity with Rattus norvegicus [1] came out at 11.57 ng/mL; in the test with Rattus norvegicus [2], 0.88 ng/mL; in the test on Rattus norvegicus [3] it was 8.1 ng/mL; with Rattus norvegicus [4], 10.64 ng/mL; with Rattus norvegicus [5], 0.53 ng/mL; in the test on Rattus norvegicus [6] it was 2.9 ng/mL.

The values above are taken from ChEMBL document CHEMBL1145079, “Receptor-mediated targeting of a photosensitizer by its conjugation to gonadotropin-releasing hormone analogues” (J Med Chem, 2003).
